pIC50: −log10 of the molar value.
Assays:
[1] = target: T1, Sodium- and chloride-dependent glycine transporter 2 (Homo sapiens, UniProt Q9Y345); experiment: Inhibition of recombinant human GlyT2a expressed in Xenopus laevis oocytes assessed as reduction in channel current by two-electrode voltage clamp electrophysiology; format: cell-based
T1 sequence (Q9Y345 whole entry): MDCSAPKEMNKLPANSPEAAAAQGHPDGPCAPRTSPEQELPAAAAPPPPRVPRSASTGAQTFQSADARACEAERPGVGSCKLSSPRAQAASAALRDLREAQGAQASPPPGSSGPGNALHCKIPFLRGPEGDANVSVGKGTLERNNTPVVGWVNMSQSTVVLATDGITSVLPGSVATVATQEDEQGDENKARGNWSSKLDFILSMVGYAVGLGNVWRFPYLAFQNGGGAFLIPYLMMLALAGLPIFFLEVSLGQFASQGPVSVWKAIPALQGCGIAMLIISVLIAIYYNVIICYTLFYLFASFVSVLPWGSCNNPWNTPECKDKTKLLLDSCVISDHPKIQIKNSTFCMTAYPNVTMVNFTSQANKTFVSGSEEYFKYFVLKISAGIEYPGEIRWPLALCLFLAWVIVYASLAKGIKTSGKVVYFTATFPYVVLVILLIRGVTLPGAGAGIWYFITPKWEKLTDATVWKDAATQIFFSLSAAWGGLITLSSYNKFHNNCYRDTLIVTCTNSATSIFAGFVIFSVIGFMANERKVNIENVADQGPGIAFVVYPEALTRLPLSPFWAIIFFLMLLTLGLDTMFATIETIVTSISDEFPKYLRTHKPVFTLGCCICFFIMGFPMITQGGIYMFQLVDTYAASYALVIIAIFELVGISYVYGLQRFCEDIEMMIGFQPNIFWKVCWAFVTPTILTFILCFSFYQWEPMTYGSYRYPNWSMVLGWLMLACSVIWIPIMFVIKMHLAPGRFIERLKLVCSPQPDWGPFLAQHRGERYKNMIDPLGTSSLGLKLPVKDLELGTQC

[2] = target: T2, Sodium- and chloride-dependent glycine transporter 2 (Homo sapiens) (UniProt Q9Y345); experiment: Inhibition of recombinant human GlyT2a expressed in Xenopus laevis oocytes assessed as reduction in channel current by two-electrode voltage clamp electrophysiology relative to control; format: cell-based
T2 sequence (whole entry): T1 sequence (Q9Y345 whole entry)

[3] = target: T3, Sodium- and chloride-dependent glycine transporter 1 (Homo sapiens, UniProt P48067); experiment: Inhibition of recombinant human GlyT1b expressed in Xenopus laevis oocytes assessed as reduction in channel current by two-electrode voltage clamp electrophysiology; format: cell-based
T3 sequence (P48067 whole entry): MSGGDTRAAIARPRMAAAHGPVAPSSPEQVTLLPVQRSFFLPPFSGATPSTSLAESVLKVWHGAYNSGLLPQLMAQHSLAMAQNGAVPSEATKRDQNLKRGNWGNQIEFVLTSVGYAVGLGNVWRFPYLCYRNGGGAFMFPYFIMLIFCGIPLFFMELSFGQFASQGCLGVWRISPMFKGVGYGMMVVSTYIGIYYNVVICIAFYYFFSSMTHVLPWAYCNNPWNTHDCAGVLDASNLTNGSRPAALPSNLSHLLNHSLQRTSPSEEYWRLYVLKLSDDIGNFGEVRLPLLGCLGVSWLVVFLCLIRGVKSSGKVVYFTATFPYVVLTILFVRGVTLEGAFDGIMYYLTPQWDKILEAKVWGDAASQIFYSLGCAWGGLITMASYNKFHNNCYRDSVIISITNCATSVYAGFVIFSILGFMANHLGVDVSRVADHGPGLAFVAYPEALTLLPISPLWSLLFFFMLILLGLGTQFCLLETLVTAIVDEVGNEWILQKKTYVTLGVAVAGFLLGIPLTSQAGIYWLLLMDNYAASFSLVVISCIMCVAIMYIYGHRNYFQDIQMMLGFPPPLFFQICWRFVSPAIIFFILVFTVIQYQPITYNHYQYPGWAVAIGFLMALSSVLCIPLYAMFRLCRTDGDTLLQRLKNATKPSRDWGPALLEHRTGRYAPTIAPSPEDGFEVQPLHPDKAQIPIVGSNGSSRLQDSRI

[4] = target: T1, Sodium- and chloride-dependent glycine transporter 2; experiment: Reversible non-competitive inhibition of human GlyT2a expressed in Xenopus laevis oocytes by two-electrode voltage clamp electrophysiology; format: cell-based
Outline: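 Xenopus laevis stage V-VI oocytes injected with 4.6 ng GlyT2 cRNA, kept 2-5 days at 16-18 °C in ND96 (pH 7.55). Two-electrode voltage clamp at -60 mV. Glycine concentration responses recorded without inhibitor, then after 2 min pre-application of inhibitor (10 nM, 30 nM or 1 μM) in ND96. Currents normalised per cell to Imax at 300 μM glycine without inhibitor; EC50 and Imax compared by ANOVA.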

[5] = Degradation half life in rat plasma at 1000 ng/ml by LC-MS/MS analysis; format: ADME, cell-free
Outline: (§1)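 Pooled human plasma (3 donors) or pooled male Sprague-Dawley rat plasma, thawed at 37°C. Spiked to a nominal 1000 ng/mL final (0.2% DMSO, 0.4% acetonitrile final) and incubated at 37°C. Aliquots were snap-frozen at time points over 4 h (n=3 per time point). Quantified by LC-MS against a same-species blank-plasma calibration with a leucine enkephalin internal standard.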

[6] = Degradation half life in human plasma at 1000 ng/ml by LC-MS/MS analysis; format: ADME, cell-free; outline: as §1
[7] = Drug degradation in human plasma at 1000 ng/ml measured over 240 mins by LC-MS/MS analysis; format: ADME, cell-free; conditions: read-out: Drug degradation; outline: as §1

Compound	pIC50 [1]	Imax [2] [%]	pIC50 [3]	t1/2 [5] [h]	t1/2 [6] [h]	metabolised at 4 h, 1000 ng/ml [7] [%]	pIC50 [4]
CCCCCCCC/C=C\CCCCCCCC(=O)N[C@H](C(=O)O)C(C)C	5.93	90.1	< 4.52				
CCCCCCCC/C=C\CCCCCCCC(=O)N[C@@H](C)C(=O)O	5.91	89.8	< 4.52				
CCCCC/C=C\C/C=C\C/C=C\C/C=C\CCCC(=O)NCCCC(=O)O [ARACHIDONOYL GABA]							4.92
CCCCCCCC/C=C\CCCCCCCC(=O)NCC(=O)O [OLEOYL GLYCINE]	6.30	66.8	< 4.52	0.45	> 17.03	< 15	6.30
CCCCCCCC/C=C\CCCCCCCC(=O)N[C@H](C)C(=O)O	5.63	81.7	< 4.52				
CCCCCCCC/C=C\CCCCCCCC(=O)N[C@@H](C(=O)O)C(C)C	6.00	56.7	< 4.52				
CCCCCCCC/C=C\CCCCCCCC(=O)NCCCCCN	6.25	86.7	< 5.52				
CCCCCCCC/C=C\CCCCCCCC(=O)N[C@@H](CC(=O)O)C(=O)O	6.06	76.7	< 5.00				
CCCCC/C=C\C/C=C\C/C=C\C/C=C\CCCC(=O)N[C@@H](C)C(=O)O							5.05
CCCCC/C=C\C/C=C\C/C=C\C/C=C\CCCC(=O)NCC(=O)O [ARACHIDONOYL GLYCINE]							5.05
CCCCCCCCCCCCCCCC(=O)O[C@H](CC(=O)[O-])C[N+](C)(C)C							6.22
CCCCCCCC/C=C\CCCCCCCC(=O)N[C@H](CCC(=O)O)C(=O)O	5.43	91.6	< 5.00				
CCCCCCCC/C=C\CCCCCCCC(=O)N[C@H](CC(C)C)C(=O)O	< 4.52	35.6	< 4.52				
CCCCCCCC/C=C\CCCCCCCC(=O)N[C@H](Cc1ccccc1)C(=O)O	< 5.00	42.3	< 5.00				
CCCCCCCC/C=C\CCCCCCCC(=O)N[C@@H](CCC(=O)O)C(=O)O	5.36	100	< 5.00				
CCCCCCCC/C=C\CCCCCCCC(=O)O[C@H](CC(=O)[O-])C[N+](C)(C)C							6.47
CCCCCCCC/C=C\CCCCCCCC(=O)N[C@@H](CC(N)=O)C(=O)O	6.21	92.7	< 5.00				
CCCCCCCC/C=C\CCCCCCCC(=O)N[C@@H](CO)C(=O)O	6.30	73.1	< 5.52				
CCCCCCCC/C=C\CCCCCCCC(=O)N[C@H](Cc1c[nH]c2ccccc12)C(=O)O	< 5.00	14.2	< 5.00				
CCCCCCCC/C=C\CCCCCCCC(=O)N[C@H](CCc1ccccc1)C(=O)O	< 5.00	10.2	< 5.00				
CCCCCCCC/C=C\CCCCCCCC(=O)N[C@H](CC(=O)O)C(=O)O	5.74	92.5	< 5.00				

Further lines, with some results ahead:

pIC50 [1]	Imax [2] [%]	pIC50 [3]	t1/2 [5] [h]	t1/2 [6] [h]	metabolised at 4 h, 1000 ng/ml [7] [%]	Compound	pIC50 [4]
7.32	87.2	< 5.52				CCCCCCCC/C=C\CCCCCCCC(=O)N[C@@H](CCCNC(=N)N)C(=O)O	
6.59	68.6	< 5.52				CCCCCCCC/C=C\CCCCCCCC(=O)N[C@H](CCSC)C(=O)O	
6.59	64.5	< 5.00				CCCCCCCC/C=C\CCCCCCCC(=O)N[C@@H](CCCC)C(=O)O	
7.50	86	< 5.52				CCCCCCCC/C=C\CCCCCCCC(=O)N[C@@H](CCCN)C(=O)O	
6.67	54.7	< 5.00				CCCCCCCC/C=C\CCCCCCCC(=O)N[C@@H](Cc1ccccc1)C(=O)O	
7.19	73.6	< 5.52				CCCCCCCC/C=C\CCCCCCCC(=O)N[C@H](CO)C(=O)O	
7.04	78.8	< 5.52				CCCCCCCC/C=C\CCCCCCCC(=O)N[C@@H](CCCCN)C(=O)OC	
7.53	91.2	< 5.52				CCCCCCCC/C=C\CCCCCCCC(=O)N[C@@H](CCSC)C(=O)O	
6.84	72.2	< 5.00				CCCCCCCC/C=C\CCCCCCCC(=O)N[C@@H](CC(C)C)C(=O)O	
7.16	70.9	< 5.52				CCCCCCCC/C=C\CCCCCCCC(=O)N[C@H](CCCNC(=N)N)C(=O)O	
6.89	78.4	< 5.52				CCCCCCCC/C=C\CCCCCCCC(=O)N[C@@H](Cc1cnc[nH]1)C(=O)O	
6.50	82.1	< 5.52				CCCCCCCC/C=C\CCCCCCCC(=O)N[C@H](Cc1cnc[nH]1)C(=O)O	
6.82	82.7	< 5.52				CCCCCCCC/C=C\CCCCCCCC(=O)N[C@@H](CCN)C(=O)O	
6.82	75.1	< 5.00				CCCCCCCC/C=C\CCCCCCCC(=O)N[C@@H](CCc1ccccc1)C(=O)O	
7.26	86.2	< 5.00				CCCCCCCC/C=C\CCCCCCCC(=O)N[C@@H](Cc1c[nH]c2ccccc12)C(=O)O	
6.74	58.2	< 5.52				CCCCCCCC/C=C\CCCCCCCC(=O)N[C@@H](CN)C(=O)O	

— ChEMBL document CHEMBL4480400, “Development of an N-Acyl Amino Acid That Selectively Inhibits the Glycine Transporter 2 To Produce Analgesia in a Rat Model of Chronic Pain” (J Med Chem, 2019)
